# Results gathered from unrelated publications.
SMILES,tested on,test,system,setting,measurement,result
C[C@H](NC(=O)CO/N=c1\cc2n(-c3ccc(Cl)cc3)c3ccccc3nc-2cc1Nc1ccc(Cl)cc1)C(=O)OC(C)(C)C,Mycobacterium avium,microbial growth,,clinical isolate,MIC,> 30 µM
O=C(c1ccc(Oc2ccc(-c3ccccc3)cc2)c([N+](=O)[O-])c1)C(Cl)Cl,NCI-H1975,"cell growth or viability, MTT",,2.5 µM,inhibition,85.2%
CCOC(=O)CNC(=O)CO/N=c1\cc2n(-c3ccc(Cl)cc3)c3ccccc3nc-2cc1Nc1ccc(Cl)cc1,Mycobacterium avium,microbial growth,,clinical isolate,MIC,> 30 µM
COc1cccc2c1C(=O)c1c(O)c3c(c(O)c1C2=O)C[C@@](O)(C(=O)CO)C[C@@H]3O[C@H]1C[C@H](N)[C@H](O)[C@H](C)O1,NCI-H1975,"cell growth or viability, MTT",,2.5 µM,inhibition,97.7%
O/N=c1\cc2n(-c3ccc(Cl)cc3)c3ccccc3nc-2cc1Nc1ccc(Cl)cc1,Mycobacterium avium,microbial growth,,clinical isolate,MIC,> 30 µM
Nc1nc(N)c(OCCCOc2ccccc2CCC(=O)O)c(C2CCNCC2)n1,Mycobacterium avium,"microbial growth, resazurin",,,MIC,6.2 µg/mL
O=C(c1ccc(Oc2ccc3oc(=O)ccc3c2)c([N+](=O)[O-])c1)C(Cl)Cl,NCI-H1975,"cell growth or viability, MTT",,2.5 µM,inhibition,61.6%
Nc1nc(N)c(OCCCOc2ccccc2CCC(=O)O)c(-c2ccccc2C(F)(F)F)n1,Mycobacterium avium,"microbial growth, resazurin",,,MIC,3.6 µg/mL
CN(Cc1ccc(C(C)(C)C)cc1)Cc1cccc2ccccc12,Trichophyton rubrum,"microbial growth, disc diffusion",ATCC28188,"0.064 µg/mL, 6 days",inhibition zone,≥ 55 mm
O=C(c1ccc(Oc2ccc(Br)cc2)c([N+](=O)[O-])c1)C(Cl)Cl,NCI-H1975,"cell growth or viability, MTT",,2.5 µM,inhibition,60.3%
CO/N=c1\cc2n(-c3ccc(Cl)cc3)c3ccccc3nc-2cc1Nc1ccc(Cl)cc1,Mycobacterium avium,microbial growth,ATCC700898,,MIC,0.47 µM
O=C(c1ccc(Oc2ccc3cc(Br)ccc3c2Cl)c([N+](=O)[O-])c1)C(Cl)Cl,NCI-H1975,"cell growth or viability, MTT",,2.5 µM,inhibition,85.4%
NCCCc1nc(N)nc(N)c1OCCCOc1ccccc1CCC(=O)O,Mycobacterium avium,"microbial growth, resazurin",,,MIC,12.9 µg/mL
CN(Cc1ccc(C2(C(F)(F)F)CC2)cc1)Cc1cccc2ccccc12,Trichophyton rubrum,"microbial growth, disc diffusion",ATCC28188,"0.256 µg/mL, 6 days",inhibition zone,≥ 55 mm
O=C(O)CO/N=c1\cc2n(-c3ccc(Cl)cc3)c3ccccc3nc-2cc1Nc1ccc(Cl)cc1,Mycobacterium avium,microbial growth,ATCC700898,,MIC,0.94 µM
C=CC(=O)NC1CCN(c2ncc3ncnc(Nc4ccc(Oc5ccc6c(c5)ncn6C)c(C)c4)c3n2)CC1,NCI-H520,cell growth or viability,,,EC50,706 nM
Nc1nc(N)c(OCCCOc2ccccc2CCC(=O)O)c(-c2ccncc2)n1,Mycobacterium avium,"microbial growth, resazurin",,,MIC,0.6 µg/mL
O=C(CO/N=c1\cc2n(-c3ccc(Cl)cc3)c3ccccc3nc-2cc1Nc1ccc(Cl)cc1)NCc1ccc(C(F)(F)F)cc1,Mycobacterium avium,microbial growth,ATCC700898,,MIC,> 30 µM
CC(=O)c1ccc(Oc2ccc(C(=O)C(Cl)Cl)cc2[N+](=O)[O-])cc1,NCI-H1975,"cell growth or viability, MTT",,2.5 µM,inhibition,85.2%
